From ChEMBL document CHEMBL4715832, “Isoquinoline-based biaryls as a robust scaffold for microtubule inhibitors” (Eur J Med Chem, 2020) come the findings set out here.

Active and inactive are the calls of the source. Bounds are passed on as bounds.

Series [1] deals with HeLa. Kind of series: Antiproliferative activity against human HeLa cells assessed as reduction in cell growth after 48 hrs by resazurin dye based fluorescence assay. Type of series: functional. The procedure, abridged: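 HeLa cells grown in DMEM with 10% FCS and penicillin/streptomycin, 37 °C, 5% CO2. Seeded 5,000 cells/well, treated 24 h later with DMSO 1% final, then incubated 48 h. Resazurin reduction to resorufin measured over 3 h at 37 °C by fluorescence (ex 544/em 590 nm). Normalised to cosolvent control (100%) and cell-free wells (0%). Means of at least three independent experiments.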
For orientation: Resazurin is reduced to fluorescent resorufin, in cell work by metabolically active cells.

The subject of series [2] is HeLa. The experiment in a line: Induction of microtubule network depolymerization in human HeLa cells after 24 hrs by immunofluorescence staining based confocal microscopic analysis. Type of series: cell-based. Summed up: (§1)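 HeLa cells seeded on glass coverslips (50,000 cells/well), allowed to adhere 18 h, then treated 24 h. Fixed with 0.5% glutaraldehyde, quenched with 0.1% NaBH4, blocked with PBS + 10% FCS. Stained with rabbit anti-alpha-tubulin (1:400, 1 h), then Alexa Fluor 488 anti-rabbit secondary, with DAPI nuclear counterstain. Imaged by confocal microscopy, including z-stack projections.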

For a further series, the system named is tubulin (Sus scrofa). The experiment in a line: Inhibition of porcine tubulin polymerization at 20 uM preincubated for 10 mins followed by GTP addition by turbidimetric method.
A further series deals with CYP2D6 (Homo sapiens, UniProt P10635). The experiment in a line: Inhibition of human CYP2D6 at 10 uM relative to control. Type of series: ADME. Summed up:
(§2)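 Inhibition measured against five human cytochrome P450 isoforms, with test compound at 10 µM, applied as the dephosphorylated phenol.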

Series [3] has as its system liver microsomes (Mus musculus). Kind of series: Half life in mouse liver microsomes at 2 uM.
The subject of the next series is HL-60. The experiment in a line: Antiproliferative activity against human HL-60 cells assessed as reduction in cell growth after 24 hrs by MTT assay. Type of series: functional, cell-based. Conditions: HL-60, 24 h. Summed up:
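HL-60 cells grown in RPMI 1640 with 10% FCS, no antibiotics, 37 °C, 5% CO2. Seeded 9,000 cells/well, treated 24 h later with DMSO cosolvent at 1% final. After 24 h, MTT 0.5 mg/mL for 2 h, absorbance read. Normalised to cosolvent control (100%) and Triton X-100-treated cells (0%). Means of at least three independent experiments.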

The target in another series is T1, CYP1A2 (Homo sapiens, UniProt P05177).
T1 sequence (P05177 whole entry): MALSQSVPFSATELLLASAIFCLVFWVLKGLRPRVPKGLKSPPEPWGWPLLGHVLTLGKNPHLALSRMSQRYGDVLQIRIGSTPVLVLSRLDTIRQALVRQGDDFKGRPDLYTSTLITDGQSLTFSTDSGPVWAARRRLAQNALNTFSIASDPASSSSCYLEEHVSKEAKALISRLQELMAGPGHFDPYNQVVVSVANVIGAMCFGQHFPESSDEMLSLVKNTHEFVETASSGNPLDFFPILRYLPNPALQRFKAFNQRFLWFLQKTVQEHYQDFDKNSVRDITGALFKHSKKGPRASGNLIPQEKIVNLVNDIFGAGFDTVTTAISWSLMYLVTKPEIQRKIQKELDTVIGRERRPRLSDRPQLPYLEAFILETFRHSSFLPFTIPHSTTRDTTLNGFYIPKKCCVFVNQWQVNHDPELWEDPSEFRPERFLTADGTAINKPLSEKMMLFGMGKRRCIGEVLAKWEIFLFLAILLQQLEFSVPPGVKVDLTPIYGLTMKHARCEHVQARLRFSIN
The experiment in a line: Inhibition of human CYP1A2 at 10 uM relative to control. Type of series: ADME. Summed up: as §2

The nature of series [4]: Stability in human liver microsomes assessed as parent compound remaining at 2 uM measured after 20 mins in presence of cofactor. Conditions: read-out: Stabilty. Type of series: ADME, Microsome. For orientation: Liver microsomes are a subcellular fraction often used to study metabolism.
In series [5] the test system is liver microsomes (Mus musculus). Kind of series: Stability in mouse liver microsomes assessed as parent compound remaining at 2 uM measured after 40 mins in presence of cofactor. Conditions: read-out: Stabilty.
Series [6] in a line: Stability in human liver microsomes assessed as parent compound remaining at 2 uM measured after 40 mins in presence of cofactor. Type of series: ADME, Microsome. Conditions: read-out: Stabilty.
For series [7], the system named is liver microsomes (Mus musculus). The experiment in a line: Stability in mouse liver microsomes assessed as parent compound remaining at 2 uM measured after 10 mins in presence of cofactor. Conditions: read-out: Stabilty.
Series [8] in a line: Half life in human liver microsomes at 2 uM. Type of series: ADME, Microsome.
Series [9] deals with liver microsomes (Mus musculus). The experiment in a line: Stability in mouse liver microsomes assessed as parent compound remaining at 2 uM measured immediately in presence of cofactor. The settings on record: read-out: Stabilty.
For a further series, the target named is CYP2C9 (Homo sapiens, UniProt P11712). The experiment in a line: Inhibition of human CYP2C9 at 10 uM relative to control. Type of series: ADME. Summed up:
as §2

In series [10] the target is T2, hERG (KCNH2) (Homo sapiens, UniProt Q12809). Kind of series: Inhibition of human ERG at 1 uM by fluorescence polarization assay relative to control. The procedure, abridged: (§3)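 hERG channel inhibition measured with a fluorescence polarisation reporter assay, applied to the dephosphorylated phenol.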
T2 sequence (Q12809 whole entry): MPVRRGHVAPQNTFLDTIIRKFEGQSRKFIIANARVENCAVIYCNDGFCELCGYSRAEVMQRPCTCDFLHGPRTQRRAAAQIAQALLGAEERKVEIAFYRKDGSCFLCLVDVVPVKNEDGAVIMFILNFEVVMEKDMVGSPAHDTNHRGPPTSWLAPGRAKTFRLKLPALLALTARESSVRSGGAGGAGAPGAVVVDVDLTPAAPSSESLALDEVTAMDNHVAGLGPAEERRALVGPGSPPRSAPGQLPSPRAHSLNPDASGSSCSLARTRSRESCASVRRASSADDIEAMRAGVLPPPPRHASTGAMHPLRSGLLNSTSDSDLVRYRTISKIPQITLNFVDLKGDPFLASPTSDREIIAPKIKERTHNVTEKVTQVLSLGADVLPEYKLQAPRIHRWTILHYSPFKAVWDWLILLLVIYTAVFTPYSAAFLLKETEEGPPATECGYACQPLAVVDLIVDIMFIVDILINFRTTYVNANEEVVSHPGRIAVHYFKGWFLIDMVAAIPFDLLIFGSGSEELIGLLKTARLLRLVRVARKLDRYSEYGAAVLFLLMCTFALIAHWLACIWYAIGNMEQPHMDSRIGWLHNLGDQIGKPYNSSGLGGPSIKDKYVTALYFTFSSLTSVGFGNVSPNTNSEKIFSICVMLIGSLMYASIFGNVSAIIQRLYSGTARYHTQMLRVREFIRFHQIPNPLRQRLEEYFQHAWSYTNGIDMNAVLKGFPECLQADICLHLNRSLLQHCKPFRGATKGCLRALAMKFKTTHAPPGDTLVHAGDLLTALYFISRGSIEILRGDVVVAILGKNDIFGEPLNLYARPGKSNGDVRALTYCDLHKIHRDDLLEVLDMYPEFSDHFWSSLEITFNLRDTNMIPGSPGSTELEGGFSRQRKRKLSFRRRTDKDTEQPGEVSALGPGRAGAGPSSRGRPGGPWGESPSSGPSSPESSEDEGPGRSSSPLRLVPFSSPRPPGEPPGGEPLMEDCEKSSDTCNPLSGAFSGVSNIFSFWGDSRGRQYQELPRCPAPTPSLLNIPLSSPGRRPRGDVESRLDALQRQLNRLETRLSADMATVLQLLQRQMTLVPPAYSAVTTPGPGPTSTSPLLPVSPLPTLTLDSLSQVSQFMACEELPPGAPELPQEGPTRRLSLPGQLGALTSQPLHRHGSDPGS
(In general: Polarisation of emitted light reports the rotation of a fluorescent probe.)

For series [11], the target named is T2, hERG (KCNH2). Kind of series: Inhibition of human ERG at 5 uM by fluorescence polarization assay relative to control. The procedure, abridged:
as §3

The test system of series [12] is liver microsomes (Mus musculus). Kind of series: Stability in mouse liver microsomes assessed as parent compound remaining at 2 uM measured immediately in absence of cofactor. Conditions: read-out: Stabilty.
Series [13] is described as follows: Stability in human liver microsomes assessed as parent compound remaining at 2 uM measured after 40 mins in absence of cofactor. Conditions: read-out: Stabilty. Type of series: ADME, Microsome.
In series [14] the test system is liver microsomes (Mus musculus). Kind of series: Stability in mouse liver microsomes assessed as parent compound remaining at 2 uM measured after 40 mins in absence of cofactor. Conditions: read-out: Stabilty.
The nature of series [15]: Stability in human liver microsomes assessed as parent compound remaining at 2 uM measured after 30 mins in presence of cofactor. The class given is ADME, Microsome. Conditions: read-out: Stabilty.
Series [16] is described as follows: Stability in human liver microsomes assessed as parent compound remaining at 2 uM measured immediately in presence of cofactor. Type of series: ADME, Microsome. The settings on record: read-out: Stabilty.
Series [17] is described as follows: Stability in human liver microsomes assessed as parent compound remaining at 2 uM measured immediately in absence of cofactor. The settings on record: read-out: Stabilty. The class given is ADME, Microsome.
In the next series the target is CYP2C19 (Homo sapiens, UniProt P33261). Kind of series: Inhibition of human CYP2C19 at 10 uM relative to control. Type of series: ADME. The procedure, abridged:
as §2

Series [18] is described as follows: Stability in human liver microsomes assessed as parent compound remaining at 2 uM measured after 10 mins in presence of cofactor. Type of series: ADME, Microsome. The settings on record: read-out: Stabilty.
Series [19] addresses T2, hERG (KCNH2). Kind of series: Inhibition of human ERG at 25 uM by fluorescence polarization assay relative to control. The procedure, abridged: as §3
A further series concerns the target CYP3A4 (Homo sapiens, UniProt P08684). The experiment in a line: Inhibition of human CYP3A4 at 10 uM relative to control. The class given is ADME. Summed up:
as §2

For series [20], the system named is liver microsomes (Mus musculus). The experiment in a line: Stability in mouse liver microsomes assessed as parent compound remaining at 2 uM measured after 20 mins in presence of cofactor. The settings on record: read-out: Stabilty.
For series [21] the test system is unchanged. Kind of series: Stability in mouse liver microsomes assessed as parent compound remaining at 2 uM measured after 30 mins in presence of cofactor. Conditions: read-out: Stabilty.
Series [22] is described as follows: Solubility of compound. The class given is physicochemical.
Series [23] has as its system HeLa. The experiment in a line: Induction of microtubule network depolymerization in human HeLa cells at 15 uM after 24 hrs by immunofluorescence staining based confocal microscopic analysis. The class given is cell-based. The procedure, abridged: as §1

Sequence of CYP2C9 (P11712 whole entry): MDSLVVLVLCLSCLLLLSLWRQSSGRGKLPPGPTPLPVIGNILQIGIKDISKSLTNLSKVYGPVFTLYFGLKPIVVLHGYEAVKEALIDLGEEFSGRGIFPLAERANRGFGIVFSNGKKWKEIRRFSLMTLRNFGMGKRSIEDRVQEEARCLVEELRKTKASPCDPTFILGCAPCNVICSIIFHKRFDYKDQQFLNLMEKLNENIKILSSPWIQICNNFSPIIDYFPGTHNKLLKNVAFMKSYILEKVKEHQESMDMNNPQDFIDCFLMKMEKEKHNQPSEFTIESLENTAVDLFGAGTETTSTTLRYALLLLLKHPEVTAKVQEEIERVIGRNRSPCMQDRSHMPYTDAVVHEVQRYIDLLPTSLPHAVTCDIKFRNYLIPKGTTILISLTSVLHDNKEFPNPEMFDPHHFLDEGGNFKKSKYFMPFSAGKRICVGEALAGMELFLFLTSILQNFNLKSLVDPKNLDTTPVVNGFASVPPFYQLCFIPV
Sequence of CYP2D6 (P10635 whole entry, canonical isoform): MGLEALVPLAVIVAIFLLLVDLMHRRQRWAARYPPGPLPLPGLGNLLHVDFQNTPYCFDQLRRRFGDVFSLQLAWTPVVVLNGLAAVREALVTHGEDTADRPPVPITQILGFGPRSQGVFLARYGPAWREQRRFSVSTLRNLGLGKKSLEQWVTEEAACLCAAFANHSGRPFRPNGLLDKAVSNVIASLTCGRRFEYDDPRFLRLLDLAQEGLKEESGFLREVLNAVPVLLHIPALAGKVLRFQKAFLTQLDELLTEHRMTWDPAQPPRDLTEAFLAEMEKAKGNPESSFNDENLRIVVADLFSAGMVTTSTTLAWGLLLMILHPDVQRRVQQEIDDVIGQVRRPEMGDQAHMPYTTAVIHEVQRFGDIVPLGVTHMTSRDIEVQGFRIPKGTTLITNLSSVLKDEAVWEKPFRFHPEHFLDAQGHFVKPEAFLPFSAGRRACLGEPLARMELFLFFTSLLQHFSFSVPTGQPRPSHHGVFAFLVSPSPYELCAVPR
Sequence of CYP2C19 (P33261 whole entry): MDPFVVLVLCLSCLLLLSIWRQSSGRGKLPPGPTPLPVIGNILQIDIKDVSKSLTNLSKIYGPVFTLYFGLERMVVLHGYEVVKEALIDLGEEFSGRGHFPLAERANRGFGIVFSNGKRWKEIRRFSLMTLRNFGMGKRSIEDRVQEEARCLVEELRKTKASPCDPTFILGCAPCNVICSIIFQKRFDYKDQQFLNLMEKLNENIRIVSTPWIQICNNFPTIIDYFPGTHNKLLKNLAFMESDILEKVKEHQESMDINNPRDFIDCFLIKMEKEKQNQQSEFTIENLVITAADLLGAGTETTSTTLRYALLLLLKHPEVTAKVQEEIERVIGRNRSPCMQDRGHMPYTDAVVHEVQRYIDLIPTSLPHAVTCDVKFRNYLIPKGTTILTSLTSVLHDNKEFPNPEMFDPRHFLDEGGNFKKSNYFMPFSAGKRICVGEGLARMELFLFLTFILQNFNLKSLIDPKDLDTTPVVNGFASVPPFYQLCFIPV
Sequence of CYP3A4 (P08684 whole entry): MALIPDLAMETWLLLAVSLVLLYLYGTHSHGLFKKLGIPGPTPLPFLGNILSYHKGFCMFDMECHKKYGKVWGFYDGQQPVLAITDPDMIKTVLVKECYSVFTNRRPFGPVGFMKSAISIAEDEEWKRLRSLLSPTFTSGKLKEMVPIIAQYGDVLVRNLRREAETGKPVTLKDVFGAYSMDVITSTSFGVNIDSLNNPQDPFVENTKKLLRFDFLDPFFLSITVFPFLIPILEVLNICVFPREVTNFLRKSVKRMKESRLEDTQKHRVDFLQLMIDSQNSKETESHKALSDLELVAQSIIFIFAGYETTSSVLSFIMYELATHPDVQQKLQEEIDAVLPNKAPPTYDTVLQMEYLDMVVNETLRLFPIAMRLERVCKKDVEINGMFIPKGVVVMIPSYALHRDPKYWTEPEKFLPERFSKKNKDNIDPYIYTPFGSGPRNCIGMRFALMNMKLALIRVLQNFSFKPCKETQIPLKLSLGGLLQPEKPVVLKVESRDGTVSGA

The EC50 is the midpoint of the concentration-response curve. As to `COc1cc2ccnc(-c3cc(OC)c(OC)c(OC)c3)c2cc1OC`, in the series with HeLa [1], the EC50 was above 20 µM. The Activity entry in the series with HeLa [2] was “Dose-dependent effect”.
On to `COc1ccc([C@H](O)c2nccc3c(OC)c(OC)c(OC)cc23)cc1`, for which the half-maximal effective concentration (EC50) in the series on HeLa [1] is above 100 µM.
What is called inhibition is the relative decrease from the control value, in per cent. In the case of `COc1cc2c(-c3cc(OC)c(OC)c(OC)c3)nccc2cc1F`, in the series with HeLa [1], the Activity result was “Dose-dependent effect” and the EC50 is 0.28 µM. The inhibition result in the series with tubulin (Sus scrofa) is “Active”. Also, the Activity result with HeLa [2] was “Dose-dependent effect”.
A word on the half-life: it is the time needed for the level to fall by half in the phase considered. Low values mean rapid decline, high ones slow decline. In the case of `COc1cc2c(-c3cc(OC)c(OC)c(OC)c3)nccc2cc1O`, the inhibition at 10 µM was 19% at CYP2D6; -4% at CYP1A2; 16% against CYP2C9; -49% at CYP2C19; 13% at CYP3A4. Besides, the half-life at 2 µM in series [3] stood at 1.12 h; in series [8], 1.13 h. The 50% effective concentration (EC50) in the series on HL-60 was 0.34 µM; in the series on HeLa [1], 0.12 µM. For the same molecule, the values for the remaining at 20 min, 2 µM in series [4] and in series [20] were 84% and 82%, respectively. The Activity entry in the series on HeLa [1] is “Dose-dependent effect”. Also, the remaining at 40 min, 2 µM in series [5] was 67%; in series [6], 69%; in series [13], 98%; in series [14] it was 105%. Also, the remaining at 10 min, 2 µM worked out at 93% in series [7] and 99% in series [18]. Besides, the remaining at 0 min, 2 µM in [9], in [12], in series [16] and in [17] was 100% throughout. For the same molecule, on hERG (KCNH2) [10], the inhibition at 1 µM is -3%. Besides, on hERG (KCNH2) [11], the inhibition at 5 µM was -18%. Besides, the remaining at 0.5 h, 2 µM in [15] amounted to 75%; in series [21] it was 73%. Also, at hERG (KCNH2) [19], the inhibition at 25 µM is -5%.
`COc1cc(-c2nccc3cc4c(cc23)OCO4)cc(OC)c1OC`: the EC50 in the series with HeLa [1] is above 20 µM. The solubility result in series [22] is reported as “Insoluble”. Moreover, the outcome in the series with HeLa [23] and in the series on HeLa [2] was inactive.
Turning to `COc1cccc(-c2nccc3c(OC)c(OC)c(OC)cc23)c1`, the concentration giving a half-maximal response (EC50) in the series on HeLa [1] was determined as 15 µM.
For `COc1cc(-c2nccc3c(OC)c(OC)c(OC)cc23)ccc1OP(=O)(O)O`, the EC50 in the series with HL-60 and with HeLa [1] was above 100 µM each time.
